Source: PubChem
Diaphorase inh = diaphorase inhibitors and chemical oxidizers, primary screen, counter-screen for diaphorase-coupled primary assays, biochemical, uHTS, resorufin fluorescence. diaphorase resazurin-to-resorufin fluorescence, NADH, 16 min; bacterial (C. kluyveri) enzyme, not human. inhibition, % at 20 µM. 190,000 tested, 0.69% active. AID 1217, 2008;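 active = primary screen inhibition at 20 µM above a set limit, cut at about 50% in these data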;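 note: plate controls were DMSO with full reaction for no effect and wells lacking NADH for full effect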
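Test system: bacterial diaphorase enzyme (C. kluyveri); Quantity: 0.14 U/mL diaphorase, enzyme working solution; Times: reaction incubation of 16 min at room temperature; Measured by: fluorescence of resorufin formed from resazurin, Ex 544/Em 590 nm; Benchmarks: positive control minus NADH, DMSO neutral control.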
G6PDH CS = L. mesenteroides G6PDH inhibitors, counter-screen for G6PDH-coupled screening assays, biochemical, Leuconostoc mesenteroides enzyme; glucose-6-phosphate dehydrogenase [Leuconostoc mesenteroides]; Purified L. mesenteroides G6PDH, diaphorase/resazurin coupled fluorescence, 45 min; inhibition, % at 5 µM; 200,000 tested, 0.12% active; AID 1020, 2008
Lmaj promast = Leishmania major promastigote growth inhibition, primary screen; inhibition, % at 10 µM; AID 1063, 2008; Leishmania major promastigotes, resazurin fluorescence viability; 200,000 tested, 9% active;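 note: promastigotes grown with compound for 44 hours at 28 °C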
Diaph act CS = compounds boosting diaphorase resazurin reduction – biochemical, uHTS, resorufin fluorescence, counter-screen for diaphorase-coupled primary assays, primary screen; Diaphorase/resazurin coupled assay, 16 min; active compounds read high; 1 = vehicle wells, 0 = NADH-free wells; activation factor at 20 µM; 190,000 tested, 0.005% active; AID 1229, 2008;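 active = diaphorase activity raised at least twofold by the compound at 20 µM; inactive = activation factor below 2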
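Test system: Clostridium kluyveri diaphorase, purified enzyme. Buffer or medium: 50 mM HEPES pH 7.4 buffer plus MgCl2 and Tween 20. Also added: 0.114 mM NADH and 0.1 mM resazurin, final amounts. Dosing: compound 20 µM once, DMSO 1%. Schedule: 16 min enzyme reaction, ambient temperature. Detection: fluorescence of resorufin, 544 nm excitation, 590 nm emission.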
WT yeast gro inh = growth inhibition of WT strain, primary screen, mitochondrial fusion inhibitor project, WT and mutant strains, chemical genetic | inhibition, % at 10 µM | 190,000 tested, 2.1% active | mitochondrial fusion phenotypic screen | AID 1362, 2008; in the data active = inhibition above about 58%; tested in S. cerevisiae
* = called active by the depositor. In the library only some 11% were active in any assay of this set; here they are far more common. Cut-off read from the data, not from the text of the source, unless noted: active = inhibition above about 50%; inactive = the rest.

O=C(NCCc1ccccc1)C1CCN(S(=O)(=O)c2ccc(-c3nn[nH]n3)cc2)CC1 was read as Diaphorase inh 18, G6PDH CS 14, Lmaj promast 0, Diaph act CS 0.8 and WT yeast gro inh 10.
CCOc1ccccc1N(C(=O)Nc1ccc(Cl)cc1)C1=NCCS1 was read as Diaphorase inh 2, G6PDH CS -3, Lmaj promast 0, Diaph act CS 1 and WT yeast gro inh 17.
For Cc1cc(C)n(CCc2nc(-c3ccc(C(C)(C)C)cc3)cs2)n1 the results were Diaphorase inh 13, G6PDH CS -18, Lmaj promast -1, Diaph act CS 0.9 and WT yeast gro inh 75*.
For COc1cc(C)c(Cl)cc1S(=O)(=O)NCCCN1CCOCC1 the results were Diaphorase inh 13, G6PDH CS 1, Lmaj promast 86*, Diaph act CS 0.9 and WT yeast gro inh -2.
For O=C(CSc1nc2ccccc2o1)N1N=C(c2cccs2)CC1c1ccc(F)cc1 (stereo not drawn) the results were Diaphorase inh 20, G6PDH CS -5, Lmaj promast 97*, Diaph act CS 0.8 and WT yeast gro inh 25.
`Cc1ccc(S(=O)(=O)c2cc3ccccc3oc2=Nc2ccc3c(c2)OCO3)cc1` gave Diaphorase inh 10, G6PDH CS 1, Lmaj promast -5, Diaph act CS 0.9 and WT yeast gro inh -5.
`COC(=O)c1ccc(/C=C/C(=O)c2cccc(OC)c2)cc1` gave Diaphorase inh 22, G6PDH CS 15, Lmaj promast 5, Diaph act CS 0.8 and WT yeast gro inh 14.
For O=C(Nc1ccc(F)cc1)NC1CCN(Cc2ccccc2)CC1 the results were Diaphorase inh 14, G6PDH CS -2, Lmaj promast 55*, Diaph act CS 0.9 and WT yeast gro inh -9.
`CCOc1ccc2nc(SCC(=O)N3CCCCCC3)c(C#N)cc2c1` gave Diaphorase inh 28, G6PDH CS 2, Lmaj promast 64*, Diaph act CS 0.7 and WT yeast gro inh -4.
`CCOC(=O)c1[nH]c(=O)[nH]c1CN(Cc1ccco1)Cc1[nH]c(=O)[nH]c1C(=O)OCC` gave Diaphorase inh -5, G6PDH CS 2, Lmaj promast 1, Diaph act CS 1.1 and WT yeast gro inh 6.
For CC(CCN(C)C)OC(=O)c1ccc(C(C)c2ccccc2)o1 (stereo not drawn) the results were Diaphorase inh -6, G6PDH CS 2, Lmaj promast 100*, Diaph act CS 1.1 and WT yeast gro inh -45.
Screening O=C(NCc1ccc(F)cc1)C(Cc1ccccc1)NS(=O)(=O)c1cccs1 (stereo not drawn) returned Diaphorase inh 13, G6PDH CS 12, Lmaj promast 100*, Diaph act CS 0.9 and WT yeast gro inh 0.
For COc1cc(OC)c(C(=O)NCCCN2CCOCC2)cc1OC the results were Diaphorase inh 5, G6PDH CS 6, Lmaj promast 0, Diaph act CS 1 and WT yeast gro inh -14.
COc1ccc(/C=C/c2nc3ccccc3n2C)cc1 was read as Diaphorase inh 5, G6PDH CS 2, Lmaj promast 85*, Diaph act CS 1 and WT yeast gro inh 86.
Screening CN(C)CCCNS(=O)(=O)c1ccc(N2CCC(c3ccc(Cl)cc3)=N2)cc1 returned Diaphorase inh 0, G6PDH CS 9, Lmaj promast 100* and Diaph act CS 1.
For CCOC(=O)C(CCCCOc1ccc([N+](=O)[O-])cc1)C(=O)OCC the results were Diaphorase inh 11, G6PDH CS 4, Lmaj promast 2, Diaph act CS 0.9 and WT yeast gro inh 34.
`CC1CC(C)CN(CCOCCSc2ccc(Cl)cc2)C1` (stereo not drawn) gave Diaphorase inh 12, G6PDH CS 20, Lmaj promast 91*, Diaph act CS 0.9 and WT yeast gro inh 42.
CCOC(=O)C1(CCOC)CCN(Cc2nc(-c3cccs3)oc2C)CC1 was read as Diaphorase inh 5, G6PDH CS 23, Lmaj promast 2, Diaph act CS 0.9 and WT yeast gro inh 12.
`CCOc1cc(/C=N/NC(=O)c2ccc(CN3CCOCC3)cc2)ccc1OCc1ccccc1` gave Diaphorase inh 4, G6PDH CS 4, Lmaj promast 98*, Diaph act CS 1 and WT yeast gro inh 15.
COc1ccc(OC)c(-c2cc(C(=O)Nc3c(C)nn(Cc4ccccc4C)c3C)no2)c1 was read as Diaphorase inh 24, G6PDH CS 5, Lmaj promast 46, Diaph act CS 0.8 and WT yeast gro inh 6.
Screening O=C(Cc1ccc(-n2c(=O)c3ccccc3n(Cc3ccccc3Cl)c2=O)cc1)NCC1CCCO1 (stereo not drawn) returned Diaphorase inh -1, G6PDH CS -7, Lmaj promast 100*, Diaph act CS 1 and WT yeast gro inh -18.
COc1ccc(C(=O)NCc2ccc(C)cc2)cc1S(=O)(=O)N1CCCc2ccccc21 was read as Diaphorase inh 12, G6PDH CS 3, Lmaj promast 99*, Diaph act CS 0.9 and WT yeast gro inh 27.
Screening Cc1ccccc1OCc1n[nH]c(=S)n1Cc1ccccc1 returned Diaphorase inh 29, G6PDH CS 0, Lmaj promast 5, Diaph act CS 0.7 and WT yeast gro inh 73*.
For COc1ccc(NC(=S)N(CCN(C)C)Cc2cccs2)cc1 the results were Diaphorase inh 2, G6PDH CS 0, Lmaj promast 7, Diaph act CS 1 and WT yeast gro inh 11.
O=C(NCCc1nc2ccccc2[nH]1)c1cc([N+](=O)[O-])cc([N+](=O)[O-])c1 was read as Diaphorase inh 9, G6PDH CS -9, Lmaj promast 98*, Diaph act CS 0.9 and WT yeast gro inh -16.
C=CCn1c(SCC(=O)NCCOC)nc2scc(-c3ccco3)c2c1=O was read as Diaphorase inh 23, G6PDH CS -6, Lmaj promast -1, Diaph act CS 0.8 and WT yeast gro inh 8.
Screening O=C(NCCOC(=O)c1ccc(Cl)c(S(=O)(=O)N2CCCCC2)c1)c1ccncc1 returned Diaphorase inh 7, G6PDH CS 0, Lmaj promast 51*, Diaph act CS 0.9 and WT yeast gro inh 6.
For O=C(CSc1nnc(Cc2ccccc2)n1-c1cccc(Cl)c1)NNC(=O)Cc1ccccc1 the results were Diaphorase inh 10, G6PDH CS 12, Lmaj promast 15, Diaph act CS 0.9 and WT yeast gro inh -11.
